Consider 4 molecules from ChEMBL document CHEMBL3046736, “Kinetic studies of novel inhibitors of endomorphin degrading enzymes” (Med Chem Res, 2012).

Assay [1] has as its target T1, Dipeptidyl peptidase 4 (Homo sapiens, UniProt P27487). The assay is described as follows: Inhibition of DPP-4 (unknown origin) assessed as half-life of endomorphin-2 after 30 min by RP-HPLC analysis (reference value: […] +/- 0.64 min).
Target sequence in this assay (P27487 whole entry, looked up): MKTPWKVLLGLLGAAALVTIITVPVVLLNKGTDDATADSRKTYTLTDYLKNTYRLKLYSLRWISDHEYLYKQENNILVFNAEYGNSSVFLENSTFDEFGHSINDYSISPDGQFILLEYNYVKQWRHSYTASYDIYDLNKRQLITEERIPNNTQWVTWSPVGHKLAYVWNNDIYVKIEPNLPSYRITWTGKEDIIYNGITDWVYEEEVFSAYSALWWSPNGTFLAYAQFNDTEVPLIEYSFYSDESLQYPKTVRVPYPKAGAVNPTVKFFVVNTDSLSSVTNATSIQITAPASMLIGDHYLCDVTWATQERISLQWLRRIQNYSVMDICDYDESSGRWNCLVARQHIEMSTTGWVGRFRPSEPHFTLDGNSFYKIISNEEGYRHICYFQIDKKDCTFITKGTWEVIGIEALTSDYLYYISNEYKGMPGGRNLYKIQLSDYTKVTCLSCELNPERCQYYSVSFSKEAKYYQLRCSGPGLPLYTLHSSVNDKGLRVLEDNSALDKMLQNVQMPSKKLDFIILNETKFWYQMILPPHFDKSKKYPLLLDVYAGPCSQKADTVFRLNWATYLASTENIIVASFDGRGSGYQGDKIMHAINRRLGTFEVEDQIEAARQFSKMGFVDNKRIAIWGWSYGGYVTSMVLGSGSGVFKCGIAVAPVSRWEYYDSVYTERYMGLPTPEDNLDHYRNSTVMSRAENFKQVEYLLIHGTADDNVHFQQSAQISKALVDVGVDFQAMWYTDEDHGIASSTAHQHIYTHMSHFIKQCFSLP
Assay [2] concerns the target T1, Dipeptidyl peptidase 4. As to the kind of experiment: Inhibition of DPP-4 (unknown origin) assessed as half-life of endomorphin-1 after 30 min by RP-HPLC analysis (reference value: […] +/- 0.52 min).
Target sequence in this assay (P27487 whole entry, looked up): as above
Assay [3] concerns the target T1, Dipeptidyl peptidase 4. As to the kind of experiment: Inhibition of DPP-4 (unknown origin) assessed as inhibition of endomorphin-1 degradation after 30 min. Put shortly: (§1)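 Purified commercial DPP IV (0.002 mg protein/ml) incubated with endomorphin and inhibitor, each from 1 mM solutions in 50 mM Tris–HCl pH 7.4, at 37°C for 0, 7.5, 15, 22.5 and 30 min. Stopped on ice with 1 M HCl, centrifuged. Rate constant k from linear regression of ln(A/A0) of peptide peak area versus time; t1/2 = ln2/k. Three independent experiments in duplicate.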

For assay [4], the target named is T1, Dipeptidyl peptidase 4. The assay is described as follows: Inhibition of DPP-4 (unknown origin) assessed as inhibition of endomorphin-2 degradation after 30 min. Put shortly:
as §1

Assay [5] has as its target T2, Aminopeptidase N (Homo sapiens, UniProt P15144). The assay is described as follows: Inhibition of APM (unknown origin) assessed as inhibition of endomorphin-1 degradation after 30 min.
Assay [6] has as its target T2, Aminopeptidase N. As to the kind of experiment: Inhibition of APM (unknown origin) assessed as inhibition of endomorphin-2 degradation after 30 min.
Assay [7] deals with T2, Aminopeptidase N.
Assay [8] has as its target T2, Aminopeptidase N. The source holds these as a separate data set.

The structures appear in SMILES notation. Residues, ends and D or L forms follow the SMILES beside them.

T2 sequence (P15144 whole entry): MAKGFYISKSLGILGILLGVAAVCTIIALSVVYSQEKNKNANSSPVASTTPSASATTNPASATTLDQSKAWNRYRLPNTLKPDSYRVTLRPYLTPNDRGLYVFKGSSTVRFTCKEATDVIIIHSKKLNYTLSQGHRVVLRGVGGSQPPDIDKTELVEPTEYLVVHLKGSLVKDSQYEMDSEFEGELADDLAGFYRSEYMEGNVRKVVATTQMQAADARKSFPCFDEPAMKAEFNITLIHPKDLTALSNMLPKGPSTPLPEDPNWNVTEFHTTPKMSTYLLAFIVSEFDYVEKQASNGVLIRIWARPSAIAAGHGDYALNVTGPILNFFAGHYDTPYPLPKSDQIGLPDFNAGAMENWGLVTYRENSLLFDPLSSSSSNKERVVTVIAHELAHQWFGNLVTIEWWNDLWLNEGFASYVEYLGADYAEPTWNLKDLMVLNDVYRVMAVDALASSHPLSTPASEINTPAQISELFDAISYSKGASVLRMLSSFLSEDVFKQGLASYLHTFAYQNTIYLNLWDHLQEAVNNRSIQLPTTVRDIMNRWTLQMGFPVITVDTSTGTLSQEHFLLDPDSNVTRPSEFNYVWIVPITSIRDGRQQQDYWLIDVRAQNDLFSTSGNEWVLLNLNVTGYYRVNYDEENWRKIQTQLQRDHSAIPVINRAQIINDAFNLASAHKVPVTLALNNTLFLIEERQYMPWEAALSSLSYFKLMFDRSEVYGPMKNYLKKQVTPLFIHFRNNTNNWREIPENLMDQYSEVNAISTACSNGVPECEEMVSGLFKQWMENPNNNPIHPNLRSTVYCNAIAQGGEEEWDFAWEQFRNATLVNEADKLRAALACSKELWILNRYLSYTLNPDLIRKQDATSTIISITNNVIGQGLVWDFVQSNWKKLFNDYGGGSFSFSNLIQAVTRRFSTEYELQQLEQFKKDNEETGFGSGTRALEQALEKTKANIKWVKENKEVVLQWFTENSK

For `CC[C@H](C)[C@H](N)C(=O)N1CCC[C@H]1C(=O)N[C@H](C(=O)O)[C@@H](C)CC`, the T1/2 at Dipeptidyl peptidase 4 [1] stood at 383 min; at Dipeptidyl peptidase 4 [2], 530 min.
By Ki is commonly meant the equilibrium dissociation constant of an inhibitor or competing ligand from its target. A word on the inhibition: it is the share of the control response that was lost under treatment. Consider `C[C@H](NC(=O)[C@@H]1CCCN1C(=O)[C@@H](N)Cc1ccc(O)cc1)C(N)=O` (H-Tyr-Pro-Ala-NH2), for which the figures for the Ki on Dipeptidyl peptidase 4 [3] and on Dipeptidyl peptidase 4 [4] were 420 µM and 170 µM, respectively. Besides, the inhibition was 26.7% on Dipeptidyl peptidase 4 [3] and 44.8% at Dipeptidyl peptidase 4 [4]. In addition, the T1/2 was 19.8 min at Dipeptidyl peptidase 4 [1] and 22.9 min on Dipeptidyl peptidase 4 [2].
As to `C[C@H](NC(=O)[C@@H]1CCCN1C(=O)[C@@H](N)Cc1ccc(O)cc1)C(=O)O` (H-Tyr-Pro-Ala-OH), the values for the T1/2 on Dipeptidyl peptidase 4 [1] and on Dipeptidyl peptidase 4 [2] were 27.4 min and 27.5 min, respectively.
In the case of `CCCCC[C@H](CC(=O)NO)C(=O)N[C@H](C(=O)N1CCC[C@H]1CO)C(C)C` [ACTINONIN], the Ki at Aminopeptidase N [5] is 390 µM; on Aminopeptidase N [6], 300 µM. Also, the figures for the T1/2 on Aminopeptidase N [7] and at Aminopeptidase N [8] were 46.3 min and 36.8 min, respectively.
